ChEMBL document CHEMBL3259749, “Design, synthesis and evaluation of novel 2,5,6-trisubstituted benzimidazoles targeting FtsZ as antitubercular agents” (Bioorg Med Chem, 2014)
In brackets after ≈: the same amount, converted by molar mass. Activity calls are given as the source filed them. The rule behind the calls is not given here.

Tests used:
[1] = system: Mycobacterium tuberculosis; test: Antimycobacterial activity against Mycobacterium tuberculosis H37Rv assessed as growth inhibition at 1 ug/ml after 7 days incubation by Alamar Blue staining-based broth microdilution assay; assay type: functional; conditions: 168 h, read-out: GI
[2] = system: Mycobacterium tuberculosis; test: Antimycobacterial activity against Mycobacterium tuberculosis H37Rv assessed as growth inhibition after 7 days incubation by Alamar Blue staining-based broth microdilution assay; assay type: functional; conditions: 168 h
Procedure, shortened: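 Mid-log Mtb H37Rv grown in 7H9 with 10% OADC and 0.05% Tween-80, added to 2-fold serial dilutions of DMSO-stocked compound at OD600 0.005. Incubated 6 days at 37 °C, then Alamar Blue added for a further 24 h at 37 °C. Colour change read by eye; MIC99 taken in triplicate.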

Vero = test: Cytotoxicity against African green monkey Vero cells […] by MTT assay; assay type: cell-based; conditions: Chlorocebus sabaeus
[3] = system: Mycobacterium tuberculosis; test: Inhibition of Mycobacterium tuberculosis FtsZ polymerization assessed as reduction in length, density and aggregation of polymer at 40 to 80 uM by Transmission electron microscopy in presence of 25 uM GTP
Procedure, shortened: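 Mtb-FtsZ at 5 μM, Ni-NTA purified, held 15 min on ice with ethanol-stocked compound in 50 mM MES pH 6.5, 5 mM MgCl2, 100 mM KCl. GTP added to 25 μM final, then 30 min at 37 °C. Sample diluted 2-fold, negatively stained with 1% uranyl acetate on carbon-coated grids, imaged at 80 kV at 23,000x and 49,000x.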

[4] = Binding affinity to Mycobacterium tuberculosis FtsZ assessed as fluorescence intensity at emission maximum 427.9 nm
Procedure, shortened: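 Fluorescence of compound held at 100 μM, titrated with His-tagged Mtb-FtsZ expressed in E. coli BL21(DE3). FtsZ was Ni-resin purified and dialysed into Tris storage buffer. Run in 50 mM MES, 100 mM KCl, 5 mM MgCl2, with no GTP. Excitation 316 nm, emission 427.9 nm. Kd obtained by fitting ΔF = (ΔFmax × L)/(Kd + L).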

[5] = system: Mycobacterium tuberculosis; test: Inhibition of Mycobacterium tuberculosis FtsZ polymerization assessed as 90 degrees light scattering by fluorescence system
Procedure, shortened: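 His-tagged Mtb-FtsZ at 15 μM, Ni-resin and size-exclusion purified, preincubated with DMSO-stocked compound for up to 300 s. Buffer was 50 mM MES pH 6.5, 100 mM KCl, 5 mM MgCl2. Polymerization started with 100 μM GTP. 90° light scattering recorded at 30 °C, excitation/emission 400 nm, for up to 30 min.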

`C=CCCC(=O)Nc1cc2nc(C3CCCCC3)[nH]c2cc1Sc1ccccc1` gave an inhibition of growth at 1 µg/mL [1] of 56%.
With `CCCCOC(=O)Nc1cc2nc(C3CCCCC3)[nH]c2cc1N(CC)CC` the MIC [2] was 0.78 µg/mL (≈ 2.02 µM).
For `O=S(=O)(Nc1cc2nc(C3CCCCC3)[nH]c2cc1Sc1ccc(F)cc1)c1ccccc1`, the inhibition of growth at 1 µg/mL [1] was 30%.
For `Cc1ccc(C(=O)Nc2cc3nc(C4CCCCC4)[nH]c3cc2Sc2ccccc2)cc1`, the IC50 (Vero) was 6.25 µM, the inhibition of growth at 1 µg/mL [1] was 31% and the MIC [2] was 6.25 µg/mL (≈ 14.2 µM).
Compound `CCOc1cc2[nH]c(C3CCCCC3)nc2cc1NC(=O)c1ccc(C)cc1` has an inhibition of growth at 1 µg/mL [1] of 65%.
For `CC(C)(C)c1ccc(C(=O)Nc2cc3nc(C4CCCCC4)[nH]c3cc2Sc2ccccc2)cc1`, the inhibition of growth at 1 µg/mL [1] was 42%.
Compound `CCCCOC(=O)Nc1cc2nc(C3CCCCC3)[nH]c2cc1N1CCCC1` has an MIC [2] of 0.39 µg/mL (≈ 1.01 µM).
Compound `CC(C)(C)c1ccc(C(=O)Nc2cc3nc(C4CCCCC4)[nH]c3cc2SCc2ccccc2)cc1` has an IC50 (Vero) of over 200 µM, an inhibition of growth at 1 µg/mL [1] of 52% and an MIC [2] of 12.5 µg/mL (≈ 25.1 µM).
`O=S(=O)(Nc1cc2nc(C3CCCCC3)[nH]c2cc1SCc1ccccc1)c1ccccc1` showed an inhibition of growth at 1 µg/mL [1] of 30%.
With `CCCCSc1cc2[nH]c(C3CCCCC3)nc2cc1NC(=O)c1ccc(C)cc1` the IC50 (Vero) was over 200 µM and the inhibition of growth at 1 µg/mL [1] was 53%.
`CCCCSc1cc2[nH]c(C3CCCCC3)nc2cc1NC(=O)c1ccc(C(C)(C)C)cc1` gave an inhibition of growth at 1 µg/mL [1] of 45%.
For `CCCOC(=O)Nc1cc2nc(C3CCCCC3)[nH]c2cc1Sc1ccc(F)cc1`, the inhibition of growth at 1 µg/mL [1] was 46%.
For `Cc1ccc(C(=O)Nc2cc3nc(C4CCCCC4)[nH]c3cc2Oc2ccc(F)cc2)cc1`, the IC50 (Vero) was 26 µM, the inhibition of growth at 1 µg/mL [1] was 36% and the MIC [2] was 1.56 µg/mL (≈ 3.52 µM).
`CCCCSc1cc2[nH]c(C3CCCCC3)nc2cc1NC(=O)OCCC` gave an IC50 (Vero) of 75 µM, an inhibition of growth at 1 µg/mL [1] of 38% and an MIC [2] of 1.25 µg/mL (≈ 3.21 µM).
Work on `COc1ccc(C(=O)Nc2cc3nc(C4CCCCC4)[nH]c3cc2Oc2ccc(F)cc2)cc1` yielded an IC50 (Vero) of 40 µM and an MIC [2] of 3.13 µg/mL (≈ 6.81 µM).
`CCN(CC)c1cc2[nH]c(C3CCCCC3)nc2cc1NC(=O)c1ccc(OC)cc1` gave an MIC [2] of 3.1 µg/mL (≈ 7.37 µM).
Work on `CCCCSc1cc2[nH]c(C3CCCCC3)nc2cc1NC(=O)c1ccc(F)cc1F` yielded an IC50 (Vero) of over 200 µM, an inhibition of growth at 1 µg/mL [1] of 51% and an MIC [2] of 1.25 µg/mL (≈ 2.82 µM).
For `CCCCOC(=O)Nc1cc2nc(C3CCCCC3)[nH]c2cc1Oc1ccc(F)cc1`, the inhibition [3] was “Active”, the Kd [4] was 1.32 µM and the IC50 (Vero) was 60 µM. For the same compound, the MIC [2] was 0.63 µg/mL (≈ 1.48 µM) and the inhibition [5] was “Dose-dependent effect”.
`CCCOC(=O)Nc1cc2nc(C3CCCCC3)[nH]c2cc1SCc1ccccc1` showed an inhibition of growth at 1 µg/mL [1] of 28%.
`C=CCCC(=O)Nc1cc2nc(C3CCCCC3)[nH]c2cc1SCCCC` gave an inhibition of growth at 1 µg/mL [1] of 52%.
`C=CCCC(=O)Nc1cc2nc(C3CCCCC3)[nH]c2cc1OCCCC` gave an inhibition of growth at 1 µg/mL [1] of 28%.
With `C=CCCC(=O)Nc1cc2nc(C3CCCCC3)[nH]c2cc1Sc1ccc(F)cc1` the inhibition of growth at 1 µg/mL [1] was 41%.
`CCCCSc1cc2[nH]c(C3CCCCC3)nc2cc1NS(=O)(=O)c1ccccc1` gave an inhibition of growth at 1 µg/mL [1] of 42%.
With `CCCCSc1cc2[nH]c(C3CCCCC3)nc2cc1NC(=O)CCc1ccccc1` the inhibition of growth at 1 µg/mL [1] was 33%.
With `C=CCCC(=O)Nc1cc2nc(C3CCCCC3)[nH]c2cc1Oc1ccc(F)cc1` the IC50 (Vero) was over 200 µM, the inhibition of growth at 1 µg/mL [1] was 54% and the MIC [2] was 12.5 µg/mL (≈ 30.7 µM).
Work on `C=CCCC(=O)Nc1cc2nc(C3CCCCC3)[nH]c2cc1SCc1ccccc1` yielded an inhibition of growth at 1 µg/mL [1] of 64%.
`O=C(Nc1cc2nc(C3CCCCC3)[nH]c2cc1Oc1ccc(F)cc1)c1ccc(F)cc1F` showed an IC50 (Vero) of over 200 µM, an inhibition of growth at 1 µg/mL [1] of 44% and an MIC [2] of 12.5 µg/mL (≈ 26.9 µM). The inhibition [5] was “Dose-dependent effect”.
